Assay outcomes deposited in PubChem by Johns Hopkins Ion Channel Center.
Most compounds without a hit are left out; they make up all but 2.3% or so of the library.
TRPC6 inhibitor – mouse TRPC6 channel inhibitors, primary screen, cell-based, HEK293, membrane potential dye | Short transient receptor potential channel 6 (Mus musculus), Q61143 | ACh-evoked depolarization; stronger effect = lower value | B-score at 10 µM | actives 1.1% (n = 310,000);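 active = B-score under library mean minus 3 SD, initial fluorescence not abnormally high, positive integrated signal ratio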;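 note: B-score derived from integrated fluorescence ratio over the kinetic read; more negative B-score means stronger inhibition of depolarization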
Target sequence (Q61143 whole entry, looked up): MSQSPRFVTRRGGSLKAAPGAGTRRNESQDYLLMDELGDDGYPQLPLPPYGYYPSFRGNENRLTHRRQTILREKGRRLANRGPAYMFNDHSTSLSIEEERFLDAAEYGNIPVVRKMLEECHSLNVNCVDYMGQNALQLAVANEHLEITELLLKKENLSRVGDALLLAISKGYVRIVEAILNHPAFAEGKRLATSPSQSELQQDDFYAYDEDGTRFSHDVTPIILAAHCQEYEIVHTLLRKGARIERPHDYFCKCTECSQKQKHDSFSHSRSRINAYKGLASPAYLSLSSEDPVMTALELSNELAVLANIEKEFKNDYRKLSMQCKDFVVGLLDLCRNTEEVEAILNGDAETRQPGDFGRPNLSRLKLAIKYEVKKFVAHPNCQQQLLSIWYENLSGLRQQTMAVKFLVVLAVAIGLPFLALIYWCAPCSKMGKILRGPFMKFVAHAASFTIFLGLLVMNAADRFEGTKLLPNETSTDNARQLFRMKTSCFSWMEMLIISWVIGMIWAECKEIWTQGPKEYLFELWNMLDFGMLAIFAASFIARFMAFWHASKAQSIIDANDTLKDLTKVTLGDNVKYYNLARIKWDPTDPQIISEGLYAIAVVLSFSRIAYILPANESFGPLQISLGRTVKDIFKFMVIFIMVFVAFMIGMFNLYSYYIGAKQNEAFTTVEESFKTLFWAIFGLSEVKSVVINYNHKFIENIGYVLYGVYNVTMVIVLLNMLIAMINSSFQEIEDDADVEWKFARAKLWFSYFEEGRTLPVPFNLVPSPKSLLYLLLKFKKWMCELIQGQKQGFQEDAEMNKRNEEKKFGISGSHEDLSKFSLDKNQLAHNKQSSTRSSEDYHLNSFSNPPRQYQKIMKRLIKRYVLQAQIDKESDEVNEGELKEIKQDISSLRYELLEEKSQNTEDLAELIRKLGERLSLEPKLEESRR
TRPC4 inh – inhibitors of mouse TRPC4 channel, primary screen, Fluo4 calcium, HEK293 TRPC4beta/mu-opioid cells; Short transient receptor potential channel 4 (Mus musculus), Q9QUQ5; DAMGO-evoked Fluo4 calcium flux; stronger effect = lower value; B-score at 10 µM; actives 0.39% (n = 300,000); AID 2247, 2010;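 active = B-score over 3 SD under the library average, no early fluorescence shift, positive overall ratio signal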
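Signal: kinetic Fluo4 fluorescence imaging of calcium influx. Material: stable TRPC4beta/mu-opioid receptor HEK293 cells. Probe or stimulus: DAMGO in two steps, submaximal then maximal.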
TRPC4 act – activators of mouse TRPC4 channel, primary screen, Fluo4 calcium, HEK293 TRPC4beta/mu-opioid cells; Short transient receptor potential channel 4 (Mus musculus), Q9QUQ5; Fluo4 calcium fluorescence; stronger effect = higher value; B-score at 10 µM; actives 0.49% (n = 310,000); AID 2237, 2010;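 active = B-score above 5 SD of library B-scores, and initial fluorescence ratio not above library mean plus 5 SD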;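 note: positive B-score marks a calcium rise read as TRPC4 activation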
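Assay system: HEK293 cells stably co-expressing mouse TRPC4beta and mu-opioid receptor / Timing: Fluo4 dye loading 45 min at room temperature, 110 s recording / Signal: Fluo4 calcium-sensitive dye fluorescence, kinetic, 1 Hz baseline / Read-out: integrated baseline-normalised fluorescence ratio, converted to per-well B score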
TRPC6 activator – mouse TRPC6 channel activators, primary screen, cell-based, HEK293, membrane potential dye. actives 0.13% (n = 310,000). Short transient receptor potential channel 6 (Mus musculus), Q61143. B-score at 10 µM. AID 2550, 2010. HEK293-TRPC6 membrane potential dye fluorescence; stronger effect = higher value;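 active = B-score of the integrated fluorescence ratio above library mean plus 3 SD, and starting fluorescence ratio within library mean plus 5 SD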;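 note: higher score means more depolarization so channel activation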
TRPC4 PAM – positive allosteric modulators of TRPC4, primary screen, cell-based, mouse TRPC4beta, HEK293 mu-opioid, Fluo-4 calcium; Short transient receptor potential channel 4 (Mus musculus), Q9QUQ5; DAMGO EC20, Fluo-4 Ca2+ flux; stronger effect = higher value; B-score at 10 µM; actives 0.42% (n = 310,000); AID 2227, 2009;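 active = B-score of calcium response area above 5 SD of library B-scores, with initial fluorescence ratio within 5 SD of library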;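 note: B-score of integrated fluorescence ratio over time as area under calcium response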
TRPC4 sel inh 2 – second selectivity test of TRPC6 inhibitors: effect on mouse TRPC4. shares compounds with TRPC6 inhibitor. HEK293 TRPC4/MOR, membrane potential dye fluorescence; channel activated by saturating DAMGO dose. inhibition, % at 10 µM. actives 42% (n = 920). AID 2776;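 active = compounds whose fluorescence signal differed from control wells by over 3 SD, either direction, in both duplicate plates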
TRPC4 spec – mouse TRPC4 modulation by TRPC6 hits, confirmation, selectivity assay for TRPC6 inhibitor project, cell-based, HEK293 TRPC4/mu-opioid, membrane potential dye | activity change, negative = inhibition, % at 10 µM | membrane potential fluorescence | AID 2777, 2010 | shares compounds with TRPC6 inhibitor | actives 61% (n = 920);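 active = rise or fall in signal beyond 3 SD of buffer-only wells in both replicate plates, either sign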;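 note: integrated kinetic ratio of fluorescence range over baseline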
HEK293 MPD ctr 2-1 – nonspecific membrane potential effects, parental HEK293, confirmation, counter-screen for TRPC6 inhibitor project, cell-based, second counter screen; shares compounds with TRPC6 inhibitor; parental HEK293 membrane potential dye fluorescence; maximal acetylcholine challenge after compound addition; signal change vs control, % at 10 µM; actives 31% (n = 920);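 active = membrane potential signal moving either way by over 3 SD of the maximum-effect control, in both duplicate plates, meaning non-specific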
HEK293 MPD ctr-1 – membrane potential modulation in parental HEK293, confirmation, counter-screen for TRPC6 inhibitor project, cell-based. shares compounds with TRPC6 inhibitor. parental HEK293 membrane potential dye fluorescence. membrane potential signal change, % at 10 µM. actives 60% (n = 920). AID 2780, 2010;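 active = membrane potential signal shifting up or down by more than 3 SD of buffer-only wells, on both duplicate plates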
HEK293 MPD ctr-2 – parental HEK293 membrane potential modulation, confirmation, counter-screen for TRPC6 modulator project, cell-based; membrane potential signal change, % at 10 µM; actives 51% (n = 2,400); shares compounds with TRPC6 inhibitor; membrane potential dye fluorescence;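 active = membrane potential signal moves up or down beyond 5 SD from buffer-only wells, on both duplicate plates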
HEK293 MPD ctr 2-2 – second counter-screen for TRPC6 modulators: effect in parental HEK293 cells | AID 488926 | inhibition, % at 10 µM | actives 14% (n = 2,400) | shares compounds with TRPC6 inhibitor | membrane potential dye fluorescence; after compound, maximal acetylcholine stimulation;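 active = membrane potential signal drops by more than 5 SD from the mean control signal, in both duplicate plates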;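 note: plate controls were acetylcholine ECmax control wells for no effect and buffer only wells for full effect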
TRPC4 ctr mod – TRPC4 modulation by TRPC6 hit compounds, confirmation, selectivity assay for TRPC6 modulator project, cell-based, HEK293 TRPC4/mu-opioid, membrane potential dye, mouse | actives 69% (n = 2,400) | membrane potential fluorescence | shares compounds with TRPC6 inhibitor | percent change from control (negative = decrease, positive = increase), % at 10 µM;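 active = membrane potential signal moved up or down beyond 5 SD of buffer control wells, in both duplicate plates, actives on both sides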;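 note: plate controls were assay buffer wells for no effect and DAMGO maximal-effect wells for full effect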
TRPC4 ctr inh 2 – mouse TRPC4 off-target activity of TRPC6 modulators, second screen. inhibition, % at 10 µM. AID 488928. actives 55% (n = 2,400). HEK293 TRPC4/mu-opioid, membrane potential dye fluorescence; stimulated with maximal-effect DAMGO. shares compounds with TRPC6 inhibitor;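 active = drop in membrane potential signal beyond 5 SD of the control wells in both duplicate plates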;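 note: TRPC4 counter screen for TRPC6 hits run under conditions tuned for TRPC6 not TRPC4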
TRPC6 inh conf – mouse TRPC6 channel inhibitors, confirmation, HEK293 cells, membrane potential dye, duplicate | shares compounds with TRPC6 inhibitor | ACh-evoked depolarization | inhibition, % at 10 µM | actives 43% (n = 3,300) | AID 488960, 2010;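 active = fluorescence ratio falls more than 5 SD below the full-stimulation control mean, in both duplicate runs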;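 note: integrated fluorescence ratio of peak minus minimum over baseline after agonist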
TRPC6 act confirm – mouse TRPC6 channel activators, confirmation, HEK293 cells, membrane potential dye, duplicate; HEK293-TRPC6 membrane potential dye fluorescence, FDSS; shares compounds with TRPC6 inhibitor; activation, % at 10 µM; AID 488961, 2010; actives 11% (n = 2,800);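 active = ratio signal rise beyond 5 SD above unstimulated control wells' mean, seen in both duplicate runs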;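 note: plate controls were buffer EC0 wells for no effect and acetylcholine ECmax response for full effect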
An asterisk follows results filed as active.

Results for CC[n+]1c(/C=C(\C)SC)sc2ccccc21 ?
TRPC6 inhibitor: -10.3*; TRPC4 inh: inactive; TRPC4 act: inactive; TRPC6 activator: inactive; TRPC4 PAM: inactive; HEK293 MPD ctr-2: -261.5%*; HEK293 MPD ctr 2-2: 82.5%*; TRPC4 ctr mod: -41.5%*; TRPC4 ctr inh 2: 58.5%*; TRPC6 inh conf: 56.5%*; TRPC6 act confirm: inactive

Results for OC(c1cc(-c2ccc(C(F)(F)F)cc2)nc(C(F)(F)F)c1)C1CCCCN1 (stereo not given) ?
TRPC6 inhibitor: -5.92*; TRPC4 inh: inactive; TRPC4 act: 43*; TRPC6 activator: inactive; TRPC4 PAM: inactive; HEK293 MPD ctr-2: inactive; HEK293 MPD ctr 2-2: 57.0%*; TRPC4 ctr mod: -10.0%*; TRPC4 ctr inh 2: 53.5%*; TRPC6 inh conf: inactive; TRPC6 act confirm: inactive

How did COc1ccc2c(c1)CCCN2C(N)=Nc1ccc(Cl)cc1 do in these assays?
TRPC6 inhibitor: -6.46*; TRPC4 inh: inactive; TRPC4 act: inactive; TRPC6 activator: inactive; TRPC4 PAM: inactive; HEK293 MPD ctr-2: 114.0%*; HEK293 MPD ctr 2-2: inactive; TRPC4 ctr mod: 16.0%*; TRPC4 ctr inh 2: 69.0%*; TRPC6 inh conf: inactive

Results for Cc1ccc(OCCCCNC2CCCC(C)C2C)c(C)c1 (stereo not given) ?
TRPC6 inhibitor: -5.69*; TRPC4 inh: inactive; TRPC4 act: inactive; TRPC6 activator: 13*; TRPC4 PAM: inactive; HEK293 MPD ctr-2: 348.5%*; HEK293 MPD ctr 2-2: inactive; TRPC4 ctr mod: 102.0%*; TRPC4 ctr inh 2: 51.0%*; TRPC6 inh conf: inactive; TRPC6 act confirm: 119.0%*

What do the screens show for `CCCN1CCN(C(=O)c2oc3ccccc3c2NC(=O)C2CC2)CC1`?
TRPC6 inhibitor: inactive; TRPC4 inh: inactive; TRPC4 act: inactive; TRPC6 activator: inactive; TRPC4 PAM: inactive

Results for COc1cc2nc(Nc3ccc(C)c(Cl)c3)nc(N)c2cc1OC ?
TRPC6 inhibitor: inactive; TRPC4 inh: inactive; TRPC4 act: inactive; TRPC6 activator: inactive; TRPC4 PAM: inactive

How did CCC1CCCCN1C(=O)CSc1nc2ncccc2[nH]1 (stereo not given) do in these assays?
TRPC6 inhibitor: inactive; TRPC4 inh: inactive; TRPC4 act: inactive; TRPC6 activator: inactive; TRPC4 PAM: inactive

How did CN(C)CCCN(C(=O)c1ccc(Br)s1)c1nc2cc3c(cc2s1)OCCO3 do in these assays?
TRPC6 inhibitor: -6.39*; TRPC4 inh: inactive; TRPC4 act: 63*; TRPC6 activator: inactive; TRPC4 PAM: inactive; HEK293 MPD ctr-2: inactive; HEK293 MPD ctr 2-2: inactive; TRPC4 ctr mod: -13.5%*; TRPC4 ctr inh 2: 81.5%*; TRPC6 inh conf: 59.5%*; TRPC6 act confirm: inactive

What do the screens show for `COCCCNC(=S)N1CCCN(c2nc3cc(C)ccc3cc2C#N)CC1`?
TRPC6 inhibitor: -10.9*; TRPC4 inh: inactive; TRPC4 act: inactive; TRPC6 activator: inactive; TRPC4 PAM: inactive; TRPC4 sel inh 2: inactive; TRPC4 spec: inactive; HEK293 MPD ctr 2-1: inactive; HEK293 MPD ctr-1: inactive; TRPC6 inh conf: 84.8%*

What do the screens show for `CC(C)OC(=O)CSc1nc(Cc2cccs2)nc2ccccc12`?
TRPC6 inhibitor: inactive; TRPC4 inh: inactive; TRPC4 act: inactive; TRPC6 activator: inactive; TRPC4 PAM: inactive

What do the screens show for `Cc1nn(C)c(Cl)c1CN1CCN(C2CCCC2)C(CCO)C1` (stereo not given)?
TRPC6 inhibitor: inactive; TRPC4 inh: inactive; TRPC4 act: inactive; TRPC6 activator: inactive; TRPC4 PAM: inactive

How did COc1ccc(C2C(C(N)=O)=C(C)Nc3nc(CCCO)nn32)cc1 (stereo not given) do in these assays?
TRPC6 inhibitor: inactive; TRPC4 inh: inactive; TRPC4 act: inactive; TRPC6 activator: inactive; TRPC4 PAM: inactive
